Activity calls are given as the source filed them. The rule behind the calls is not given here.

The values below come from ChEMBL document CHEMBL4118256, “Second Generation of Mannich Base-Type Derivatives with in Vivo Activity against Trypanosoma cruzi” (J Med Chem, 2018).

Series [1] has as its system Mus musculus. The experiment in a line: Hepatotoxicity in Balb/c mouse infected with Trypanosoma cruzi MHOM/Pe/2011/Arequipa DTU 5 trypamastigotes assessed as increase in ratio of serum ALT to GPT level at […], po once daily for 5 consecutive days starting from day 75 post infection measured on day 81 post infection by biochemical analysis relative to control. It counts as toxicity, organism-based. As to conditions: in vivo.

In series [2] the test system is Mus musculus. As to the kind of experiment: Cardiotoxicity in Balb/c mouse infected with Trypanosoma cruzi MHOM/Pe/2011/Arequipa DTU 5 trypamastigotes assessed as change in serum LDH level at […], po once daily for 5 consecutive days starting from day 75 post infection measured on day 81 post infection by biochemical analysis relative to control. Type of series: toxicity, organism-based. The conditions noted are these: in vivo. A digest of the protocol:
(§1)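 Serum clinical chemistry in Arequipa-infected female BALB/c mice. Oral 20 mg·kg-1 per day for 5 days, started day 10 or day 75 pi. Samples taken at day 16 pi or day 81 pi, and on necropsy day. Markers: CK-MB and LDH (U/L), AST, ALT and alkaline phosphatase (U/L), total bilirubin. Results scored relative to infected untreated controls; uninfected reference n = 15.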

The test system of series [3] is Mus musculus. The experiment in a line: Nephrotoxicity in Balb/c mouse infected with Trypanosoma cruzi MHOM/Pe/2011/Arequipa DTU 5 trypamastigotes assessed as decrease in urea level in serum at […], po once daily for 5 consecutive days starting from day 75 post infection measured on day 127 post infection by biochemical analysis relative to control. Type of series: toxicity, organism-based. The conditions noted are these: in vivo. More on the design: scale not given: the % may be the effect or the level left.

Series [4] deals with Mus musculus. The experiment in a line: Hepatotoxicity in Balb/c mouse infected with Trypanosoma cruzi MHOM/Pe/2011/Arequipa DTU 5 trypamastigotes assessed as increase in ratio of serum AST to GOT level at […], po once daily for 5 consecutive days starting from day 10 post infection measured on day 16 post infection by biochemical analysis relative to control. It counts as toxicity, organism-based. As to conditions: in vivo.

Series [5] has as its system Mus musculus. The experiment in a line: Nephrotoxicity in Balb/c mouse infected with Trypanosoma cruzi MHOM/Pe/2011/Arequipa DTU 5 trypamastigotes assessed as increase in uric acid level in serum at […], po once daily for 5 consecutive days starting from day 10 post infection measured on day 16 post infection by biochemical analysis relative to control. It counts as toxicity, organism-based. The conditions noted are these: in vivo.

The test system of series [6] is Trypanosoma cruzi. As to the kind of experiment: Antitrypanosomal activity against Trypanosoma cruzi MHOM/Pe/2011/Arequipa DTU 5 epimastigotes assessed as effect on parasite glycerol pathway by measuring increase in glycerol excretion at IC25 after 72 hrs by 1H NMR method. It counts as functional, organism-based. The procedure, abridged:
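Arequipa epimastigotes exposed at IC25 for 72 h alongside an untreated control. Excreted catabolites were analysed by 1H NMR, and each peak is reported as % variation versus the control. Three separate determinations.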

The test system of series [7] is Trypanosoma cruzi. The experiment in a line: Antitrypanosomal activity against Trypanosoma cruzi MHOM/Pe/2011/Arequipa DTU 5 trypamastigotes infected in Balb/c mouse assessed as reduction in parasitaemia reactivation in adipose tissue at 100 mg/kg, po pretreated once daily for 5 consecutive days starting from day 75 post infection followed by cyclophosphamide-induced immunosuppression on day 100 post infection every 4 days for a maximum of 3 doses measured on day 127 post infection by PCR method. Type of series: functional. Details: scale not given: the % may be the effect or the level left. A digest of the protocol: (§2)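 Necropsy on day 127 pi after oral treatment and cyclophosphamide immunosuppression. Tissue DNA was amplified by PCR targeting the ~300 bp T. cruzi SOD gene, 200 nM each primer, 30 cycles with 55.5 °C annealing. Products run on 2 % agarose; positive organs counted out of six mice.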

Series [8] has as its system Trypanosoma cruzi. The experiment in a line: Antitrypanosomal activity against Trypanosoma cruzi MHOM/Pe/2011/Arequipa DTU 5 trypamastigotes infected in Balb/c mouse assessed as parasitaemia reactivation at 100 mg/kg, po pretreated once daily for 5 consecutive days starting from day 75 post infection followed by cyclophosphamide-induced immunosuppression on day 100 post infection every 4 days for a maximum of 3 doses measured up to 1 week post immunosuppression by Neubauer chamber method. Type of series: functional.

Series [9] concerns Trypanosoma cruzi. As to the kind of experiment: Antitrypanosomal activity against Trypanosoma cruzi MHOM/Pe/2011/Arequipa DTU 5 trypamastigotes infected in Balb/c mouse assessed as reduction in parasitaemia reactivation in esophagus tissue at 100 mg/kg, po pretreated once daily for 5 consecutive days starting from day 75 post infection followed by cyclophosphamide-induced immunosuppression on day 100 post infection every 4 days for a maximum of 3 doses measured on day 127 post infection by PCR method. Details: scale not given: the % may be the effect or the level left. It counts as functional. A digest of the protocol:
as §2

Series [10] concerns Trypanosoma cruzi. The experiment in a line: Antitrypanosomal activity against Trypanosoma cruzi MHOM/Pe/2011/Arequipa DTU 5 trypamastigotes infected in Balb/c mouse assessed as reduction in parasitaemia reactivation in brain tissue at 100 mg/kg, po pretreated once daily for 5 consecutive days starting from day 75 post infection followed by cyclophosphamide-induced immunosuppression on day 100 post infection every 4 days for a maximum of 3 doses measured on day 127 post infection by PCR method. Type of series: functional. More on the design: scale not given: the % may be the effect or the level left. A digest of the protocol: as §2

For series [11], the system named is Mus musculus. As to the kind of experiment: Cardiotoxicity in Balb/c mouse infected with Trypanosoma cruzi MHOM/Pe/2011/Arequipa DTU 5 trypamastigotes assessed as decrease in serum LDH level at […], po once daily for 5 consecutive days starting from day 10 post infection measured on day 16 post infection by biochemical analysis relative to control. Details: scale not given: the % may be the effect or the level left. It counts as toxicity, organism-based. The conditions noted are these: in vivo. The procedure, abridged:
as §1

For series [12], the system named is Trypanosoma cruzi. The experiment in a line: Antitrypanosomal activity against Trypanosoma cruzi MHOM/Pe/2011/Arequipa DTU 5 trypamastigotes infected in Balb/c mouse assessed as reduction in parasitaemia reactivation in lung tissue at 20 mg/kg, po pretreated once daily for 5 consecutive days starting from day 10 post infection followed by cyclophosphamide-induced immunosuppression on day 100 post infection every 4 days for a maximum of 3 doses measured on day 127 post infection by PCR method. Details: scale not given: the % may be the effect or the level left. It counts as functional. The procedure, abridged: as §2

Series [13] has as its system Mus musculus. The experiment in a line: Nephrotoxicity in Balb/c mouse infected with Trypanosoma cruzi MHOM/Pe/2011/Arequipa DTU 5 trypamastigotes assessed as change in uric acid level in serum at 20 mg/kg, po once daily for 5 consecutive days starting from day 10 post infection measured on day 127 post infection by biochemical analysis relative to control. It counts as toxicity, organism-based. As to conditions: in vivo.

Series [14] relates to Mus musculus. As to the kind of experiment: Nephrotoxicity in Balb/c mouse infected with Trypanosoma cruzi MHOM/Pe/2011/Arequipa DTU 5 trypamastigotes assessed as decrease in urea level in serum at 20 mg/kg, po once daily for 5 consecutive days starting from day 75 post infection measured on day 81 post infection by biochemical analysis relative to control. More on the design: scale not given: the % may be the effect or the level left. Type of series: toxicity, organism-based. As to conditions: in vivo.

The subject of series [15] is Trypanosoma cruzi. The experiment in a line: Antitrypanosomal activity against Trypanosoma cruzi MHOM/Pe/2011/Arequipa DTU 5 trypamastigotes infected in Balb/c mouse assessed as reduction in parasitaemia reactivation in muscle tissue at 20 mg/kg, po pretreated once daily for 5 consecutive days starting from day 10 post infection followed by cyclophosphamide-induced immunosuppression on day 100 post infection every 4 days for a maximum of 3 doses measured on day 127 post infection by PCR method. Type of series: functional. Details: scale not given: the % may be the effect or the level left.

Series [16] relates to Mus musculus. As to the kind of experiment: Cardiotoxicity in Balb/c mouse infected with Trypanosoma cruzi MHOM/Pe/2011/Arequipa DTU 5 trypamastigotes assessed as decrease in serum LDH level at 20 mg/kg, po once daily for 5 consecutive days starting from day 75 post infection measured on day 81 post infection by biochemical analysis relative to control. Type of series: toxicity, organism-based. Details: scale not given: the % may be the effect or the level left. As to conditions: in vivo. The procedure, abridged: as §1

Series [17] deals with Mus musculus. The experiment in a line: Toxicity in Balb/c mouse assessed as reduction in body mass at 20 mg/kg, po once daily for 5 consecutive days starting from day 10 post infection relative to control. More on the design: scale not given: the % may be the effect or the level left. As to conditions: in vivo. Type of series: organism-based.
Series [18] relates to Mus musculus. As to the kind of experiment: Hepatotoxicity in Balb/c mouse infected with Trypanosoma cruzi MHOM/Pe/2011/Arequipa DTU 5 trypamastigotes assessed as increase in ratio of serum AST to GOT level at 20 mg/kg, po once daily for 5 consecutive days starting from day 10 post infection measured on day 127 post infection by biochemical analysis relative to control. Type of series: toxicity, organism-based. As to conditions: in vivo.

Take `COc1ccc(C(=O)CCN2CCN(c3ccc([N+](=O)[O-])cc3)CC2)cc1`: the Activity entry in the series with Mus musculus [1] is “<= 30%”; with Mus musculus [2] it was less than 10%; in the series with Mus musculus [3] it was “<= 10%”; in the series with Mus musculus [4], more than 40%.

As for `COc1ccc(C(=O)CCN2CCN(c3ccc(F)cc3)CC2)cc1`, the Activity result in the series with Mus musculus [5] is “<= 20%”. The result with Trypanosoma cruzi [6] was Active.

For `COc1ccc(C(=O)CCN2CCN(c3ccc(Cl)cc3)CC2)cc1`, the Activity is 78% in the series on Trypanosoma cruzi [7]; 20% in the series on Trypanosoma cruzi [8]; 78% in the series on Trypanosoma cruzi [9]; 78% in the series on Trypanosoma cruzi [10]; “<= 20%” with Mus musculus [11].

In the case of `O=C(Cn1ccnc1[N+](=O)[O-])NCc1ccccc1` [BENZNIDAZOLE], the Activity is 33% in the series with Trypanosoma cruzi [12]; less than 10% with Mus musculus [13]; “<= 30%” with Mus musculus [14]; 33% in the series with Trypanosoma cruzi [15]; “<= 30%” with Mus musculus [16]; more than 10% in the series with Mus musculus [17]. For the same compound, the Activity with Mus musculus [18] is reported as more than 40%.
